Drawing on ChEMBL document CHEMBL1145060, “Synthesis and evaluation of pharmacological properties of novel annelated 2,3-benzodiazepine derivatives” (2003), this text covers ED50 for 13 compounds.

The nature of test [1]: Anticonvulsant activity against Audiogenic seizures in DBA/2 mice was observed in clonic phase after intraperitoneal injection. The conditions noted are these: Mus musculus, ip. The class given is functional. Summed up: (§1)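 Compound given intraperitoneally to DBA/2 mice 30 min before audiogenic seizure testing; clonic and tonic phases scored. ED50 (μmol/kg) with 95% confidence limits calculated by Litchfield and Wilcoxon.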

Test [2] in a line: Anticonvulsant activity against Audiogenic seizures in DBA/2 mice was observed in tonic phase after intraperitoneal injection. It is filed as functional. Conditions: Mus musculus, ip. Summed up:
as §1

Test [3] is described as follows: Anticonvulsant activity against AMPA-induced seizures in DBA/2 mice was observed in clonic phase after intraperitoneal injection. The class given is functional, Mus musculus. Summed up:
(§2)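 DBA/2 mice given compound intraperitoneally, then challenged with AMPA to induce seizures; clonic and tonic phases scored separately. ED50 (μmol/kg) with 95% confidence limits by Litchfield and Wilcoxon method.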

Test [4] can be described thus: Anticonvulsant activity against Audiogenic seizures in DBA/2 mice was observed in tonic phase after pretreatment with Aniracetam. The class given is functional. Conditions: Mus musculus. The essentials:
(§3)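 Audiogenic seizure test in DBA/2 mice, clonic and tonic phases; aniracetam 50 nmol given icv 60 min before testing, together with ip compound. ED50 with 95% confidence limits by Litchfield and Wilcoxon method.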

A short description of test [5]: Anticonvulsant activity against AMPA-induced seizures in DBA/2 mice was observed in tonic phase after intraperitoneal injection. It is filed as functional. Conditions: Mus musculus, ip. Summed up:
as §2

Test [6] in a line: Anticonvulsant activity against Audiogenic seizures in DBA/2 mice was observed in clonic phase after pretreatment with Aniracetam. It is filed as functional. The conditions noted are these: Mus musculus. The essentials: as §3
Test [7] in a line: Anticonvulsant activity against PTZ induced seizures was observed in mice after intraperitoneal injection. The class given is functional. Conditions: Mus musculus, ip. Summed up: (§4)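 Swiss mice dosed ip 45 min before seizure induction by maximal electroshock (MES) or pentylenetetrazole (PTZ). ED50 (μmol/kg) with 95% confidence limits by Litchfield and Wilcoxon method.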
Test [8] can be described thus: Anticonvulsant activity against in MES was observed in mice after intraperitoneal injection. It is filed as functional. Conditions: Mus musculus, ip. The essentials:
as §4

Setting [9] is: Mus musculus, ip, read-out: ED50.

Regarding `COc1cc2c(cc1OC)C(c1ccc(N)cc1)=Nn1c(n[nH]c(=O)c1=O)C2`, the ED50 in test [1] was 59.3 µmol/kg; in test [2] it was 52.8 µmol/kg.

In the case of `CC1=NN=C(c2ccc(N)cc2)c2cc3c(cc2C1)OCO3` [GYKI-52466], the ED50 in test [3] (setting [9]) amounted to 57.5 µmol/kg; in test [4], 100 µmol/kg.

As for `COc1cc2c(cc1OC)C(c1cccc(N)c1)=Nn1c(n[nH]c(=O)c1=O)C2`, the ED50 in test [1] came to 74.5 µmol/kg; in test [2], 57.7 µmol/kg.

For `COc1cc2c(cc1OC)C(c1ccc(N)cc1)=NNC(=O)C2`, the results for the ED50 in test [1], in test [5] and in test [4] were 15 µmol/kg, 25 µmol/kg and 56.2 µmol/kg, respectively.

For the compound `COc1cc2c(cc1OC)C(c1ccc(Cl)cc1)=Nn1c(O)nnc1C2`, the ED50 in test [1] was 28.8 µmol/kg; in test [6], 87.8 µmol/kg; in test [3], 46.8 µM/kg; in test [3] (setting [9]) it was 46.8 µmol/kg; in test [2], 14.1 µmol/kg; in test [7] it was 33.1 µmol/kg. Moreover, in test [4], the ED50 worked out at 71.8 µmol/kg.

Regarding `COc1cc2c(cc1OC)C(c1ccc(Br)cc1)=Nn1c(n[nH]c(=O)c1=O)C2`, the ED50 in test [1] turned out to be 76.6 µmol/kg; in test [2], 54.6 µmol/kg.

Consider `COc1cc2c(cc1OC)C(c1ccc(F)cc1)=Nn1c(n[nH]c(=O)c1=O)C2`, for which the ED50 in test [1] was found to be 39.2 µmol/kg; in test [2], 28 µmol/kg; in test [7], 63.2 µmol/kg; in test [8], 37.8 µmol/kg.

Regarding `COc1cc2c(cc1OC)C(c1cccc([N+](=O)[O-])c1)=Nn1c(n[nH]c(=O)c1=O)C2`, the results for the ED50 in test [1] and in test [2] were above 120 µmol/kg and 88.9 µmol/kg, respectively.

As for `COc1cc2c(cc1OC)C(c1ccccc1)=Nn1c(n[nH]c(=O)c1=O)C2`, the ED50 in test [1] worked out at 33.6 µmol/kg; in test [2], 17.9 µmol/kg; in test [7], 57.6 µmol/kg; in test [8] it was 36.6 µmol/kg.

Regarding `COc1cc2c(cc1OC)C(c1ccc(Cl)cc1)=Nn1c(n[nH]c(=O)c1=O)C2`, the ED50 in test [1] worked out at 37.4 µmol/kg; in test [2], 33 µmol/kg.

Turning to `COc1cc2c(cc1OC)C(c1ccc(Br)cc1)=Nn1c(O)nnc1C2`, the ED50 was found to be 3.65 µmol/kg in test [1]; 18.6 µmol/kg in test [6]; 17.7 µM/kg in test [3]; 17.7 µmol/kg in test [3] (setting [9]); 1.34 µmol/kg in test [2]; 13.8 µmol/kg in test [7]. Also, the figures for the ED50 in test [8] and in test [4] were 5.93 µmol/kg and 7.87 µmol/kg, respectively.

On to `COc1cc2c(cc1OC)C(c1ccc([N+](=O)[O-])cc1)=Nn1c(n[nH]c(=O)c1=O)C2`, for which the figures for the ED50 in test [1] and in test [2] were 60 µmol/kg and 25.7 µmol/kg, respectively.

`CC(=O)N1N=C(c2ccc(N)cc2)c2cc3c(cc2C[C@H]1C)OCO3` [TALAMPANEL]: the ED50 turned out to be 44.2 µmol/kg in test [3] (setting [9]), 9.7 µmol/kg in test [2], 56.3 µmol/kg in test [7] and 28.8 µmol/kg in test [8].
